Columns and labels:
[1] = (§1) Half life was administered by using 20%aqueous hydroxypropyl-beta-cyclodextrin (HPbetaCD) as vehicle to nude mice at a dose of 25mpk,; assay type: ADME, organism-based; details: mouse, in vivo, 25 mg/kg
[2] = (§2) Area under curve was determined using 20%aqueous hydroxypropyl-beta-cyclodextrin (HPbetaCD) as vehicle. Compound was administered intravenously to nude mice at a dose of 25 mg/kg; assay type: ADME, organism-based; set-up: dose 25 mg/kg, route intravenous; details: mouse, in vivo, iv
Outline: (§3)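 Nude mice were dosed at 25 mpk, intravenously or orally as the line states, in 20% aqueous hydroxypropyl-β-cyclodextrin or 0.4% aqueous methyl cellulose. Serum was sampled over 24 h. Each time point came from sera of different animals.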

[3] = target: T1, Protein farnesyltransferase (Homo sapiens, UniProt P49354+P49356); assay: Effect on Ras processing in Cos-1 monkey kidney cells expressing either H-Ras-Val 12-CVLS or H-Ras-Val12.; assay type: functional, cell-based, Cercopithecidae
Outline: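 Ras processing was tested in Cos-1 monkey kidney cells transiently expressing H-Ras-Val12-CVLS or H-Ras-Val12. IC50 values are single-point determinations.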

[4] = (§4) Bioavailability in mouse (nude) using 20% aqueous hydroxypropyl-beta-cyclodextrin (HPbetaCD) as vehicle 25 mg/kg; assay type: ADME, organism-based; details: in vivo; for bioavailability: nude
[5] = tested on: NIH-3T3 (Mus musculus); assay: inhibition of tumor colony formation in soft agar
[6] = (§5) Area under curve was determined using 20%aqueous hydroxypropyl-beta-cyclodextrin (HPbetaCD) as vehicle. Compound was administered orally to nude mice at a dose of 25 mg/kg; assay type: ADME, organism-based; set-up: dose 25 mg/kg, route oral; details: mouse, in vivo, po; outline: as §3
[7] = Maximum concentration (Cmax) using 20%aqueous hydroxypropyl-beta-cyclodextrin (HPbetaCD) as vehicle. compound was administered orally to nude mice at a dose of 25 mg/kg; assay type: ADME, organism-based; set-up: dose 25 mg/kg, route oral; details: mouse, in vivo, po; outline: as §3
[8] = target: T1, Protein farnesyltransferase; assay: Inhibition of [3H]FPP incorporation into His6-H-Ras-CVLS by farnesyl transferase; assay type: protein-complex assay
[9] = Maximum concentration (Cmax) using 20%aqueous hydroxypropyl-beta-cyclodextrin (HPbetaCD) as vehicle. compound was administered intravenously to nude mice at a dose of 25 mg/kg; assay type: ADME, organism-based; set-up: dose 25 mg/kg, route intravenous; details: mouse, in vivo, iv; outline: as §3
[10] = target: T1, Protein farnesyltransferase; assay: Inhibitory activity against Hras Farnesyltransferase (FPT).; assay type: protein-complex assay
[11] = Area under curve was determined using 0.4% Methyl cellulose (MC) as vehicle. Compound was administered orally to nude mice at a dose of 25 mg/kg; assay type: ADME, organism-based; set-up: dose 25 mg/kg, route oral; details: mouse, in vivo, po; outline: as §3
[12] = Area under curve was determined using 0.4% Methyl cellulose (MC) as vehicle. Compound was administered intravenously to nude mice at a dose of 25 mg/kg; assay type: ADME, organism-based; set-up: dose 25 mg/kg, route intravenous; details: mouse, in vivo, iv; outline: as §3
[13] = Area under curve was determined using 0.4% Methyl cellulose (MC) as vehicle. Compound was administered orally to nude mice at a dose of 25 mg/kg (micronized sample); assay type: ADME, organism-based; set-up: dose 25 mg/kg, route oral; details: mouse, in vivo, po
Outline: (§6)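 A micronized sample was given orally at 25 mpk to nude mice in 0.4% aqueous methyl cellulose. Serum was collected over 24 h, with separate animals for each time point.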

[14] = Maximum concentration (Cmax) using 0.4% Methyl cellulose (MC) as vehicle. compound was administered intravenously to nude mice at a dose of 25 mg/kg; assay type: ADME, organism-based; set-up: dose 25 mg/kg, route intravenous; details: mouse, in vivo, iv; outline: as §3
[15] = Percent bioavailability was administered by using 0.4% Methyl cellulose (MC) as vehicle to nude mice at a dose of 25 mg/kg (micronized sample); assay type: ADME, organism-based; details: mouse, in vivo, read-out: Bioavailabiility; outline: as §6
[16] = Maximum concentration (Cmax) using 0.4% Methyl cellulose (MC) as vehicle. compound was administered orally to nude mice at a dose of 25 mg/kg; assay type: ADME, organism-based; set-up: dose 25 mg/kg, route oral; details: mouse, in vivo, po; outline: as §3
[17] = Maximum concentration (Cmax) using 0.4% Methyl cellulose (MC) as vehicle. compound was administered orally to nude mice at a dose of 25 mg/kg (micronized sample); assay type: ADME, organism-based; set-up: dose 25 mg/kg, route oral; details: mouse, in vivo, po; outline: as §6
[18] = tested on: NIH-3T3 (Mus musculus); assay: Inhibition of tumor colony formation in soft agar
[19] = Bioavailability in mouse (nude) (dose 0.4% Methylcellulose (MC) as vehicle 25 mg/kg); assay type: ADME, organism-based; details: in vivo
[20] = target: T1, Protein farnesyltransferase; assay: Inhibition of Hras Farnesyl protein transferase (FPT); assay type: protein-complex assay
[21] = Area under curve was determined using 20%aqueous hydroxypropyl-beta-cyclodextrin (HPbetaCD) as vehicle. Compound was administered orally to nude mice at a dose of 25 mg/kg (run time 7 hr); assay type: ADME, organism-based; set-up: dose 25 mg/kg, route oral; details: mouse, in vivo, po
Outline: (§7)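 Nude mice received 25 mpk in 20% aqueous hydroxypropyl-β-cyclodextrin, by the route the line gives. Serum was collected over a shortened 7-h run rather than 24 h. Each time point used sera from different animals.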

[22] = Area under curve was determined using 20%aqueous hydroxypropyl-beta-cyclodextrin (HPbetaCD) as vehicle. Compound was administered intravenously to nude mice at a dose of 25 mg/kg (run time 7 hr); assay type: ADME, organism-based; set-up: dose 25 mg/kg, route intravenous; details: mouse, in vivo, iv; outline: as §7
[23] = as §2; assay type: organism-based; set-up: dose 25 mg/kg; outline: as §3
[24] = as §1; assay type: organism-based
[25] = tested on: Mus musculus; assay: as §4; assay type: organism-based
[26] = as §5; assay type: organism-based; set-up: dose 25 mg/kg; outline: as §3

Row | half-life [1] | IC50 [3] | Cmax [7] | Cmax [9] | IC50 [10] | SMILES | IC50 [5] | other results
1 | 1.3 h | 9 nM | 0.49 µM | 30 µM | – | CN(C)S(=O)(=O)N1CCC(CC(=O)N2CCC([C@H]3c4ncc(Br)cc4CCc4cc(Cl)cc(Br)c43)CC2)CC1 | 100 nM | AUC [2]: 5950 ng·h/mL; bioavailability [4]: 1.7%; AUC [6]: 100 ng·h/mL; IC50 [8]: 7.8 nM
2 | – | – | – | – | – | CCOC(=O)CNC(=O)N1CCC(CC(=O)N2CCC([C@H]3c4ncc(Br)cc4CCc4cc(Cl)cc(Br)c43)CC2)CC1 | 310 nM | –
3 | – | 40 nM | – | – | – | CCN(CC)C(=O)CN1CCC(CC(=O)N2CCC([C@H]3c4ncc(Br)cc4CCc4cc(Cl)cc(Br)c43)CC2)CC1 | 300 nM | –
4 | – | – | – | – | – | CNC(=O)N1CCC(CC(=O)N2CCC([C@H]3c4ncc(Br)cc4CCc4cc(Cl)cc(Br)c43)CC2)CC1 | 100 nM | –
5 | – | > 1000 nM | – | – | 0.8 nM | O=C(O)c1cncc(C(=O)N2CCC(CC(=O)N3CCC([C@H]4c5ncc(Br)cc5CCc5cc(Cl)cc(Br)c54)CC3)CC2)c1 | > 500 nM | –
6 | 1.42 h | 7 nM | 16.2 µM | 52.3 µM | – | O=C(CC1CCN(C(=O)c2ccc[n+]([O-])c2)CC1)N1CCC([C@H]2c3ncc(Br)cc3CCc3cc(Cl)cc(Br)c32)CC1 | – | AUC [11]: 3600 ng·h/mL; AUC [12]: 62000 ng·h/mL; AUC [13]: 5750 ng·h/mL; AUC [2]: 62000 ng·h/mL; Cmax [14]: 52.3 µM; bioavailability [15]: 9.28%; Cmax [16]: 0.75 µM; Cmax [17]: 2.27 µM; bioavailability [4]: 113%; IC50 [18]: 165 nM; AUC [6]: 70100 ng·h/mL; bioavailability [19]: 5.81%; IC50 [20]: 2.1 nM
7 | – | 9 nM | – | – | 4.3 nM | O=C(CC1CCN(C(=O)Cn2cccc2)CC1)N1CCC([C@H]2c3ncc(Br)cc3CCc3cc(Cl)cc(Br)c32)CC1 | 460 nM | –
8 | – | 25 nM | – | – | – | NC(=O)CNC(=O)N1CCC(CC(=O)N2CCC([C@H]3c4ncc(Br)cc4CCc4cc(Cl)cc(Br)c43)CC2)CC1 | 330 nM | IC50 [8]: 0.9 nM
9 | 1.1 h | < 10 nM | 7.1 µM | 26.2 µM | 2.7 nM | NC(=O)C(=O)N1CCC(CC(=O)N2CCC([C@H]3c4ncc(Br)cc4CCc4cc(Cl)cc(Br)c43)CC2)CC1 | 85 nM | AUC [2]: 27100 ng·h/mL; F [4]: 166%; AUC [6]: 45000 ng·h/mL
10 | – | 39 nM | – | – | 7.9 nM | C[C@@H](N)C(=O)N1CCC(CC(=O)N2CCC([C@H]3c4ncc(Br)cc4CCc4cc(Cl)cc(Br)c43)CC2)CC1 | 200 nM | –
11 | 0.28 h | < 10 nM | 2.15 µM | 22.6 µM | – | O=C(CC1CCN(C(=O)Cn2cncn2)CC1)N1CCC([C@H]2c3ncc(Br)cc3CCc3cc(Cl)cc(Br)c32)CC1 | 110 nM | bioavailability [4]: 19.5%; AUC at 7 h [21]: 1970 ng·h/mL; AUC at 7 h [22]: 10100 ng·h/mL
12 | – | – | 2.92 µM | 80 µM | – | NCC(=O)N1CCC(CC(=O)N2CCC([C@H]3c4ncc(Br)cc4CCc4cc(Cl)cc(Br)c43)CC2)CC1 | – | AUC [23]: 125000 ng·h/mL; T1/2 [24]: 1.4 h; bioavailability [25]: 4.7%; AUC [26]: 5840 ng·h/mL
13 | – | 140 nM | – | – | – | C[C@H](N)C(=O)N1CCC(CC(=O)N2CCC([C@H]3c4ncc(Br)cc4CCc4cc(Cl)cc(Br)c43)CC2)CC1 | – | –
